Laboratory results reported in ChEMBL document CHEMBL1129960, “Design, synthesis, and antiviral evaluation of 2-substituted 4,5-dichloro- and 4,6-dichloro-1-beta-D-ribofuranosylbenzimidazoles as potential agents for human cytomegalovirus infections” (J Med Chem, 1997).

Columns and labels:
[1] = system: Human betaherpesvirus 5; assay: Concentration required for 90% inhibition of HCMV replication was measured using a yield reduction assay; type: functional
Procedure, shortened: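 HCMV yield reduction in HFF cells infected at moi 0.5–1 pfu/cell. Compound in duplicate as 1:3 serial dilutions from 100 to 0.05 μM; 7 days at 37 °C. One freeze-thaw, then progeny titered by plaque count on secondary HFF plates (1:3 dilutions). IC90 from regression of percent inhibition vs log concentration.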

[2] = system: HFF; assay: Visual cytotoxicity was scored on HFF cells at time of HCMV plaque enumeration; type: functional, cell-based; details: Homo sapiens
Procedure, shortened: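 Uninfected stationary HFF cells from the HCMV plaque assay plates, inspected microscopically for cytotoxicity at the time plaques were counted (7–10 days, 37 °C).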

[3] = system: KB; assay: Inhibition of KB cell growth was determined; type: functional, cell-based; details: Homo sapiens
Procedure, shortened: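 KB cells seeded at 3000–5000/well and incubated overnight; compound at 6–8 concentrations in quadruplicate; 48 h at 37 °C in CO2, about two population doublings. Ethanol fixation, 0.1% crystal violet stain, acidified ethanol elution, read at 570 nm. IC50 by linear regression vs log concentration.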

[4] = system: Human betaherpesvirus 5; assay: Concentration required for 50% inhibition of HCMV replication was measured using a Plaque reduction assay; type: functional, organism-based
Procedure, shortened: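 HCMV Towne (P0) plaque reduction in HFF cells, ~100 pfu/cm². After adsorption, compound in growth medium at 4–8 concentrations in duplicate wells; 7–10 days at 37 °C. Crystal violet stain, microscopic plaque count. Percent plaque reduction vs no-drug wells; IC50 by linear regression vs log concentration.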

[5] = system: Human alphaherpesvirus 1; assay: Antiviral activity was measured by plaque assay against HSV-1 virus by ELISA method; type: functional, organism-based
Procedure, shortened: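 HSV-1 (KOS) in BSC-1 cells, 10 000 cells/well seeded in MEM(E) + 10% calf serum, overnight at 37 °C; drug in quadruplicate plus 100 pfu/well virus; 3 days at 37 °C. ELISA read-out with HRP-rabbit anti-HSV-1 and TMB, absorbance at 450/570 nm. Percent reduction vs virus-only wells; IC50 by linear regression on log concentration.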

Nc1nc2c(ncn2COC(CO)CO)c(=O)[nH]1 [GANCICLOVIR]
IC90 [1]: 1.6 µM
IC50 [2]: > 100 µM
IC50 [3]: > 100 µM

OC[C@H]1OC(n2c(S)nc3c(Cl)cc(Cl)cc32)[C@H](O)[C@@H]1O (stereo partly drawn)
IC50 [4]: > 100 µM
IC50 [2]: > 100 µM
IC50 [5]: > 300 µM
IC50 [3]: > 300 µM

Clc1cc(Cl)c2[nH]c(Cl)nc2c1
IC50 [4]: 5.1 µM
IC50 [2]: 32 µM
IC50 [5]: > 100 µM
IC50 [3]: > 100 µM

OC[C@H]1O[C@H](n2c(Br)nc3cc(Cl)c(Cl)cc32)[C@@H](O)[C@H]1O
IC90 [1]: 0.2 µM
IC50 [3]: > 100 µM

OC[C@H]1OC(n2c(Br)nc3c(Cl)cc(Cl)cc32)[C@H](O)[C@@H]1O (stereo partly drawn)
IC50 [4]: 1.6 µM
IC90 [1]: 2.1 µM
IC50 [2]: 127 µM
IC50 [5]: > 300 µM
IC50 [3]: 150 µM

OC[C@H]1OC(n2c(Br)nc3c(Cl)c(Cl)ccc32)[C@H](O)[C@@H]1O (stereo partly drawn)
IC50 [4]: 2.4 µM
IC90 [1]: 1 µM
IC50 [2]: 161 µM
IC50 [5]: > 100 µM
IC50 [3]: > 100 µM

OC[C@H]1O[C@@H](n2c(Cl)nc3cc(Cl)c(Cl)cc32)[C@H](O)[C@@H]1O
IC90 [1]: 1.4 µM

Clc1nc2c(Cl)c(Cl)ccc2[nH]1
IC50 [4]: 8 µM
IC50 [2]: 32 µM
IC50 [5]: > 100 µM
IC50 [3]: 80 µM

[N-]=[N+]=Nc1nc2c(Cl)cc(Cl)cc2n1C1O[C@H](CO)[C@@H](O)[C@H]1O (stereo partly drawn)
IC50 [4]: 110 µM
IC90 [1]: 41 µM
IC50 [2]: > 100 µM

CSc1nc2c(Cl)cc(Cl)cc2n1C1O[C@H](CO)[C@@H](O)[C@H]1O (stereo partly drawn)
IC50 [4]: 110 µM
IC50 [2]: 150 µM
IC50 [5]: > 300 µM
IC50 [3]: 270 µM

OC[C@H]1OC(n2c(SCc3ccccc3)nc3c(Cl)cc(Cl)cc32)[C@H](O)[C@@H]1O (stereo partly drawn)
IC50 [4]: 41 µM
IC50 [2]: 32 µM
IC50 [5]: 140 µM
IC50 [3]: 122 µM

Nc1nc2c(Cl)cc(Cl)cc2n1C1O[C@H](CO)[C@@H](O)[C@H]1O (stereo partly drawn)
IC50 [4]: > 100 µM
IC90 [1]: > 100 µM
IC50 [2]: > 100 µM
IC50 [5]: > 300 µM
IC50 [3]: > 300 µM

O=C(O)P(=O)(O)O [FOSCARNET]
IC50 [2]: > 100 µM

Nc1nc2c(Cl)cc(Cl)cc2[nH]1
IC50 [4]: > 100 µM
IC50 [2]: 100 µM
IC50 [5]: > 100 µM

OC[C@H]1OC(n2c(Cl)nc3c(Cl)cc(Cl)cc32)[C@H](O)[C@@H]1O (stereo partly drawn)
IC50 [4]: 10 µM
IC90 [1]: 4.5 µM
IC50 [2]: 77 µM
IC50 [5]: > 300 µM
IC50 [3]: 230 µM

OC[C@H]1OC(n2c(Cl)nc3c(Cl)c(Cl)ccc32)[C@H](O)[C@@H]1O (stereo partly drawn)
IC50 [4]: 16 µM
IC90 [1]: 6 µM
IC50 [2]: > 100 µM
IC50 [5]: > 100 µM
IC50 [3]: > 100 µM
